Test results taken from PubChem BioAssay.
Activity calls are given as the source filed them.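 Rule for the calls: active = duplicate-averaged activation above buffer control mean plus 5 SD of those controls; inactive = the rest.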

Experiment: thallium flux activation in parental CHO cells, counter-screen for KCNQ1 potentiator project (AID 493006);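 for activation: fluorescence ratio of max minus min over baseline after K+ and Tl+ depolarization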
Conditions: parental CHO-K1 cells, FluxOR thallium flux, at 10 µM; active compounds read high
Outline: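 Material: parental CHO-K1 cells, FluxOR dye-loaded; Also added: Potassium/thallium depolarization pulse; Schedule: overnight 37 °C plating, 90 min dye, 20 min dark compound; Signal: kinetic FluxOR fluorescence, 10 s baseline, 110 s after stimulus.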

Structure (SMILES) | outcome | activation
CC(=O)c1c(-c2ccccc2)c2cc([N+](=O)[O-])ccc2[nH]c1=O | inactive | –
CC(C)Cn1c(=S)[nH]c2cc(Cl)ccc21 | – | 196% (active)
O=C(Nn1c(Cc2cccs2)nc2ccccc2c1=O)c1cccs1 | inactive | –
COc1ccc(Cl)cc1N(C)C(=O)CCNC(=O)Cn1cnc2ccccc2c1=O | inactive | –
C=CCC(=O)N1CCC(n2nccc2NC(=O)CCOc2ccccc2)CC1 | inactive | –
Cc1[nH]c(-c2ccccn2)nc(=S)c1Cl | – | 244% (active)
CC1=NN(C(N)=S)C(=O)C1N=Nc1cccc(Cl)c1C (centres undefined) | – | 1010% (active)
COc1cccc(OCC(=O)NNC(=O)C(=O)Nc2cccc(C)c2)c1 | – | 188% (active)
COc1ccc(CCN2CC(C(=O)Nc3ccc4c(c3)OCO4)CC2=O)cc1OC (centres undefined) | – | 156% (active)
COC(=O)c1sc(NC(=S)NC(=O)c2ccc(C)cc2)nc1C | – | 172% (active)
COC(=O)C1=C(C(=O)OC)[C@@H]2N(C)c3ccccc3[C@@]23C[C@@H](C(=O)OC)N(C(=O)c2ccc(Br)cc2)C3=N1 | – | 158% (active)
O=C(NC(=S)N1CCN(c2ccc(Cl)cc2[N+](=O)[O-])CC1)c1cccs1 | – | 188% (active)
Cc1c(C(=O)NC(=S)NCc2cccnc2)oc2ccccc12 | inactive | –
Cc1cccc(NC(=O)Nc2ccc(OCc3ccccc3)cc2)n1 | inactive | –
COc1cccc(N=Nc2ccc3cccnc3c2O)c1 | – | 154% (active)
COc1ccc(Nc2nc(-c3sc(C)nc3C)cs2)c(OC)c1 | inactive | –
O=c1c2cccnc2[nH]c(=S)n1CCC1=CCCCC1 | – | 258% (active)
Cc1ccc(-c2cc(-c3n[nH]c(=S)o3)c3ccccc3n2)cc1 | – | 468% (active)
COC(=O)c1ccc(CSc2ncnc3sc(C)c(C)c23)o1 | – | 155% (active)
Cc1ccc(CSc2nc3ccccc3c(=O)n2CCCC(=O)NCc2ccco2)cc1 | inactive | –

Structure (SMILES) | outcome | activation
CCc1ccc(S(=O)(=O)NC(=S)NC2CCCCC2)cc1 | – | 330% (active)
COc1ccc(OCC(=O)Nc2cccc(C(C)=O)c2)cc1 | inactive | –
O=C(O)C(c1ccccc1)N1C(=O)/C(=C\c2ccc(-c3ccc(Br)cc3)o2)SC1=S (centres undefined) | inactive | –
O=C(COC(=O)c1cc(NS(=O)(=O)c2cccs2)ccc1O)Nc1cc(Cl)ccc1Cl | inactive | –
Cc1cccc(CS(=O)(=O)c2ncc(CO)n2C)c1 | inactive | –
CCOC(=O)c1sc(NC(=O)c2ccncc2)nc1C | – | 161% (active)
CC1(C)CC2CC(C)(CN2C(=S)NC(=O)c2ccccc2Cl)C1 (centres undefined) | – | 341% (active)
CCCCn1c(=O)nc2n(-c3ccccc3C)c3ccccc3cc-2c1=O | inactive | –
CCCCn1c(NS(=O)(=O)c2ccc(C)cc2)c(S(=O)(=O)c2ccccc2)c2nc3ccccc3nc21 | inactive | –
Cc1ccc(S(=O)(=O)Nc2cc(C(F)(F)F)ccc2N2CCOCC2)c(C)c1 | inactive | –
COCCCN=C1NN=C(c2cc(C)n(-c3ccccc3F)c2C)CS1 | inactive | –
O=C(NC(=S)N1CCCc2ccccc21)c1ccc(Br)cc1 | – | 222% (active)
Cc1nn(C)c(C(=O)NC(=S)Nc2ccc([N+](=O)[O-])cc2)c1Cl | – | 166% (active)
CC1(C)CC(N2CCOCC2)=CC(=[N+]2CCOCC2)C1 | inactive | –
CCc1ccc2nc(N(CCCN(C)C)C(=O)c3ccc(S(=O)(=O)N4CCCc5ccccc54)cc3)sc2c1 | inactive | –
Cn1c(O)c(N=Nc2nc(-c3ccccc3)cs2)c2ccccc21 | – | 510% (active)
CS(=O)(=O)N1CCN(Cc2ccc(C(F)(F)F)cc2)CC1 | inactive | –
CCOC(=O)/C(C)=N/NC(=O)c1ccc([N+](=O)[O-])cc1 | – | 328% (active)
COC(=O)c1ccc(NC(=S)NC(=O)c2c(Cl)cnn2C)cc1 | – | 142% (active)
